ChEMBL document CHEMBL4393701, “Appendix A. dithioloquinolinethiones as new potential multitargeted antibacterial and antifungal agents: Synthesis, biological evaluation and molecular docking studies” (2019)
In brackets after ≈: the same amount, converted by molar mass.

What was measured:
[1] = tested on: Bacillus cereus; assay: Antibacterial activity against Bacillus cereus clinical isolate after 24 hrs by iodonitrotetrazolium chloride dye based microdilution assay; format: functional
In short: (§1)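 Fresh overnight cultures adjusted spectrophotometrically to 1×10^5 CFU/mL, giving 1.0×10^4 CFU per well in tryptic soy broth. Compounds were dissolved in 5% DMSO and tested at 0.001-1.0 mg/ml by serial dilution; 5% DMSO was the negative control. After 24 h at 37 °C, 0.2 mg/mL INT solution was added for 30 min at 37 °C and OD read at 655 nm. MIC is the lowest concentration giving significant growth inhibition versus the positive control. Duplicates, repeated three times.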

[2] = tested on: Bacillus cereus; assay: Bactericidal activity against Bacillus cereus clinical isolate incubated for 24 hrs followed by re-plating on tryptic soy broth; format: functional
In short: (§2)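 Bacteria were grown in tryptic soy broth, 1.0×10^4 CFU per well, with compounds in 5% DMSO at 0.001-1.0 mg/ml for 24 h at 37 °C. Then 10 µL was subcultured into fresh TSB. MBC is the lowest concentration showing no growth after subculture, taken as 99.5% kill of the original inoculum. Duplicates, repeated three times.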

[3] = tested on: Micrococcus flavus; assay: Antibacterial activity against Micrococcus flavus ATCC 10240 after 24 hrs by iodonitrotetrazolium chloride dye based microdilution method; format: functional; conditions: ATCC 10240, 24 h; in short: as §1
[4] = tested on: Micrococcus flavus; assay: Bactericidal activity against Micrococcus flavus ATCC 10240 incubated for 24 hrs followed by re-plating on tryptic soy broth; format: functional; conditions: ATCC 10240, 24 h; in short: as §2
[5] = tested on: Staphylococcus aureus; assay: Antibacterial activity against Staphylococcus aureus ATCC 6538 after 24 hrs by iodonitrotetrazolium chloride dye based microdilution method; format: functional; conditions: ATCC 6538, 24 h; in short: as §1
[6] = tested on: Staphylococcus aureus; assay: Bactericidal activity against Staphylococcus aureus ATCC 6538 incubated for 24 hrs followed by re-plating on tryptic soy broth; format: functional; conditions: ATCC 6538, 24 h; in short: as §2
[7] = tested on: Listeria monocytogenes; assay: Antibacterial activity against Listeria monocytogenes NCTC 7973 after 24 hrs by iodonitrotetrazolium chloride dye based microdilution method; format: functional; conditions: NCTC 7973, 24 h; in short: as §1
[8] = tested on: Listeria monocytogenes; assay: Bactericidal activity against Listeria monocytogenes NCTC 7973 incubated for 24 hrs followed by re-plating on tryptic soy broth; format: functional; conditions: NCTC 7973, 24 h; in short: as §2
[9] = tested on: Enterobacter cloacae; assay: Antibacterial activity against Enterobacter cloacae clinical isolate after 24 hrs by iodonitrotetrazolium chloride dye based microdilution method; format: functional; in short: as §1
[10] = tested on: Enterobacter cloacae; assay: Bactericidal activity against Enterobacter cloacae incubated for 24 hrs followed by re-plating on tryptic soy broth; format: functional; in short: as §2
[11] = tested on: Pseudomonas aeruginosa; assay: Antibacterial activity against Pseudomonas aeruginosa ATCC 27853 after 24 hrs by iodonitrotetrazolium chloride dye based microdilution method; format: functional; conditions: ATCC 27853, 24 h; in short: as §1
[12] = tested on: Pseudomonas aeruginosa; assay: Bactericidal activity against Pseudomonas aeruginosa ATCC 27853 incubated for 24 hrs followed by re-plating on tryptic soy broth; format: functional; conditions: ATCC 27853, 24 h; in short: as §2
[13] = tested on: Salmonella typhimurium; assay: Antibacterial activity against Salmonella typhimurium ATCC 13311 after 24 hrs by iodonitrotetrazolium chloride dye based microdilution method; format: functional, Salmonella enterica subsp. enterica serovar Typhimurium; conditions: Salmonella enterica, ATCC 13311, 24 h; in short: as §1
[14] = tested on: Salmonella typhimurium; assay: Bactericidal activity against Salmonella typhimurium ATCC 13311 incubated for 24 hrs followed by re-plating on tryptic soy broth; format: functional, Salmonella enterica subsp. enterica serovar Typhimurium; conditions: Salmonella enterica, ATCC 13311, 24 h; in short: as §2
[15] = tested on: Escherichia coli; assay: Antibacterial activity against Escherichia coli ATCC 35210 after 24 hrs by iodonitrotetrazolium chloride dye based microdilution method; format: functional; conditions: ATCC 35210, 24 h; in short: as §1
[16] = tested on: Escherichia coli; assay: Bactericidal activity against Escherichia coli ATCC 35210 incubated for 24 hrs followed by re-plating on tryptic soy broth; format: functional; conditions: ATCC 35210, 24 h; in short: as §2
[17] = tested on: Aspergillus fumigatus; assay: Antifungal activity against Aspergillus fumigatus ATCC 1022 after 72 hrs by microdilution technique; format: functional; conditions: ATCC 1022, 72 h
In short: (§3)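 Spores were washed off malt agar with 0.85% saline containing 0.1% Tween 80 and adjusted to about 1.0×10^5 per well. Compounds in 5% DMSO were serially diluted (0.001-1.0 mg/ml) in malt broth with inoculum. Plates were shaken at 160 rpm for 72 h at 28 °C. MIC is the lowest concentration without visible growth under a binocular microscope. Three independent experiments in duplicate.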

[18] = tested on: Aspergillus fumigatus; assay: Fungicidal activity against Aspergillus fumigatus ATCC 1022 incubated for 72 hrs followed by sub-culturing on broth malt medium and measured after 72 hrs; format: functional; conditions: ATCC 1022, 72 h
In short: (§4)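 After 72 h exposure in malt broth, 2 µL from test wells was subcultured into wells holding 100 µL broth and incubated a further 72 h at 28 °C. MFC is the lowest concentration with no visible growth, taken as 99.5% kill of the original inoculum. Three independent experiments in duplicate.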

[19] = tested on: Aspergillus versicolor; assay: Antifungal activity against Aspergillus versicolor ATCC 11730 after 72 hrs by microdilution method; format: functional; conditions: ATCC 11730, 72 h; in short: as §3
[20] = tested on: Aspergillus versicolor; assay: Fungicidal activity against Aspergillus versicolor ATCC 11730 incubated for 72 hrs followed by sub-culturing on broth malt medium and measured after 72 hrs; format: functional; conditions: ATCC 11730, 72 h; in short: as §4
[21] = tested on: Aspergillus ochraceus; assay: Antifungal activity against Aspergillus ochraceus ATCC 12066 after 72 hrs by microdilution technique; format: functional; conditions: ATCC 12066, 72 h; in short: as §3
[22] = tested on: Aspergillus ochraceus; assay: Fungicidal activity against Aspergillus ochraceus ATCC 12066 incubated for 72 hrs followed by sub-culturing on broth malt medium and measured after 72 hrs; format: functional; conditions: ATCC 12066, 72 h; in short: as §4
[23] = tested on: Aspergillus niger; assay: Antifungal activity against Aspergillus niger ATCC 6275 after 72 hrs by microdilution technique; format: functional; conditions: ATCC 6275, 72 h; in short: as §3
[24] = tested on: Aspergillus niger; assay: Fungicidal activity against Aspergillus niger ATCC 6275 incubated for 72 hrs followed by sub-culturing on broth malt medium and measured after 72 hrs; format: functional; conditions: ATCC 6275, 72 h; in short: as §4
[25] = tested on: Trichoderma viride; assay: Antifungal activity against Trichoderma viride IAM 5061 after 72 hrs by microdilution technique; format: functional; conditions: IAM 5061, 72 h; in short: as §3
[26] = tested on: Trichoderma viride; assay: Fungicidal activity against Trichoderma viride IAM 5061 incubated for 72 hrs followed by sub-culturing on broth malt medium and measured after 72 hrs; format: functional; conditions: IAM 5061, 72 h; in short: as §4
[27] = tested on: Penicillium ochrochloron; assay: Antifungal activity against Penicillium ochrochloron ATCC 9112 after 72 hrs by microdilution technique; format: functional; conditions: ATCC 9112, 72 h; in short: as §3
[28] = tested on: Penicillium ochrochloron; assay: Fungicidal activity against Penicillium ochrochloron ATCC 9112 incubated for 72 hrs followed by sub-culturing on broth malt medium and measured after 72 hrs; format: functional; conditions: ATCC 9112, 72 h; in short: as §4
[29] = Antifungal activity against Penicillium funiculosum ATCC 36839 after 72 hrs by microdilution technique; format: functional; conditions: Talaromyces pinophilus, ATCC 36839, 72 h; in short: as §3
[30] = Fungicidal activity against Penicillium funiculosum ATCC 36839 incubated for 72 hrs followed by sub-culturing on broth malt medium and measured after 72 hrs; format: functional; conditions: Talaromyces pinophilus, ATCC 36839, 72 h; in short: as §4
[31] = tested on: Penicillium cyclopium; assay: Antifungal activity against Penicillium verrucosum var. cyclopium food isolate after 72 hrs by microdilution technique; format: functional; in short: as §3
[32] = tested on: Penicillium cyclopium; assay: Fungicidal activity against Penicillium verrucosum var. cyclopium food isolate incubated for 72 hrs followed by sub-culturing on broth malt medium and measured after 72 hrs; format: functional; in short: as §4

Compound: CC1(C)c2ssc(=S)c2-c2cccc3c2N1C(=O)/C3=N/NC(N)=S
- MIC [1]: 38.2 µM (≈ 15 µg/mL)
- MBC [2]: 76.4 µM (≈ 30 µg/mL)
- MIC [3]: 38.2 µM (≈ 15 µg/mL)
- MBC [4]: 76.4 µM (≈ 30 µg/mL)
- MIC [5]: 38.2 µM (≈ 15 µg/mL)
- MBC [6]: 76.4 µM (≈ 30 µg/mL)
- MIC [7]: 38.2 µM (≈ 15 µg/mL)
- MBC [8]: 76.4 µM (≈ 30 µg/mL)
- MIC [9]: 38.2 µM (≈ 15 µg/mL)
- MBC [10]: 76.4 µM (≈ 30 µg/mL)
- MIC [11]: 38.2 µM (≈ 15 µg/mL)
- MBC [12]: 76.4 µM (≈ 30 µg/mL)
- MIC [13]: 38.2 µM (≈ 15 µg/mL)
- MBC [14]: 76.4 µM (≈ 30 µg/mL)
- MIC [15]: 38.2 µM (≈ 15 µg/mL)
- MBC [16]: 76.4 µM (≈ 30 µg/mL)
- MIC [17]: 7.64 ×10⁻² mM
- MFC [18]: 15.2 ×10⁻² mM
- MIC [19]: 11.5 ×10⁻² mM
- MFC [20]: 30.6 ×10⁻² mM
- MIC [21]: 15.2 ×10⁻² mM
- MFC [22]: 30.6 ×10⁻² mM
- MIC [23]: 15.2 ×10⁻² mM
- MFC [24]: 30.6 ×10⁻² mM
- MIC [25]: 1.52 ×10⁻² mM
- MFC [26]: 3.82 ×10⁻² mM
- MIC [27]: 3.82 ×10⁻² mM
- MFC [28]: 7.64 ×10⁻² mM
- MIC [29]: 11.5 ×10⁻² mM
- MFC [30]: 30.6 ×10⁻² mM
- MIC [31]: 11.5 ×10⁻² mM
- MFC [32]: 30.6 ×10⁻² mM

Compound: COc1cc2c3c(c1)-c1c(ssc1=S)C(C)(C)N3C(=O)/C2=C1\SC(=S)NC1=O
- MIC [1]: 64.6 µM (≈ 30 µg/mL)
- MBC [2]: 129 µM (≈ 59.9 µg/mL)
- MIC [3]: 96.9 µM (≈ 45 µg/mL)
- MBC [4]: 129 µM (≈ 59.9 µg/mL)
- MIC [5]: 64.6 µM (≈ 30 µg/mL)
- MBC [6]: 129 µM (≈ 59.9 µg/mL)
- MIC [7]: 258 µM (≈ 120 µg/mL)
- MBC [8]: 517 µM (≈ 240 µg/mL)
- MIC [9]: 64.6 µM (≈ 30 µg/mL)
- MBC [10]: 129 µM (≈ 59.9 µg/mL)
- MIC [11]: 129 µM (≈ 60 µg/mL)
- MBC [12]: 258 µM (≈ 120 µg/mL)
- MIC [13]: 64.6 µM (≈ 30 µg/mL)
- MBC [14]: 129 µM (≈ 60 µg/mL)
- MIC [15]: 96.9 µM (≈ 45 µg/mL)
- MBC [16]: 129 µM (≈ 59.9 µg/mL)
- MIC [17]: 25.8 ×10⁻² mM
- MFC [18]: 51.6 ×10⁻² mM
- MIC [19]: 12.9 ×10⁻² mM
- MFC [20]: 25.8 ×10⁻² mM
- MIC [21]: 1.72 ×10⁻² mM
- MFC [22]: 3.23 ×10⁻² mM
- MIC [23]: 25.8 ×10⁻² mM
- MFC [24]: 51.6 ×10⁻² mM
- MIC [25]: 1.72 ×10⁻² mM
- MFC [26]: 3.23 ×10⁻² mM
- MIC [27]: 3.23 ×10⁻² mM
- MFC [28]: 6.46 ×10⁻² mM
- MIC [29]: 12.9 ×10⁻² mM
- MFC [30]: 25.8 ×10⁻² mM
- MIC [31]: 25.8 ×10⁻² mM
- MFC [32]: 51.6 ×10⁻² mM
